Key:
Assay type in all cases: toxicity, cell-based
Fibroblast [1] = assay: Multiplex assay against human fibroblast
Procedure, shortened: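 Imaging took place on a CQ1 microscope at 37°C and 5% CO2 once compound had been added to live cells stained at seeding with Hoechst33342, BioTracker Green Microtubule Cytoskeleton Dye, MitoTracker Red and Annexin V Alexa Fluor 680. CellPathfinder machine-learning gating classed cells as Hoechst high-intensity objects or normal cells, classed normal cells as having healthy, pyknosed or fragmented nuclei, and classed pyknosed cells as mitotic or apoptotic. Tubulin, mitochondrial-mass and membrane-permeability phenotypes are per cents of the healthy-nucleus cells.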

Fibroblast [2] = assay: Incucyte cell viability with human fibroblast; details: 10 µM, compound concentration 10 uM; further: filed as whole numbers so only -1 and 0 and 1 occur
U2OS = assay: Incucyte cell viability with U2OS; details: human, 10 µM, compound concentration 10 uM; further: filed as whole numbers so only -1 and 0 and 1 occur
[3] = 12 h, 1 µM, compound concentration 1 uM, replicate 1
[4] = 12 h, 1 µM, compound concentration 1 uM, replicate 2
[5] = 12 h, 10 µM, compound concentration 10 uM, replicate 1
[6] = 12 h, 10 µM, compound concentration 10 uM, replicate 2
[7] = 24 h, 1 µM, compound concentration 1 uM, replicate 1
[8] = 24 h, 1 µM, compound concentration 1 uM, replicate 2
[9] = 24 h, 10 µM, compound concentration 10 uM, replicate 1
[10] = 24 h, 10 µM, compound concentration 10 uM, replicate 2
[11] = 48 h, 1 µM, compound concentration 1 uM, replicate 1
[12] = 48 h, 1 µM, compound concentration 1 uM, replicate 2
[13] = 48 h, 10 µM, compound concentration 10 uM, replicate 1
[14] = 48 h, 10 µM, compound concentration 10 uM, replicate 2
[15] = 0 h, replicate number 1, timepoint 0 hours
[16] = 12 h, replicate number 1, timepoint 12 hours
[17] = 18 h, replicate number 1, timepoint 18 hours
[18] = 24 h, replicate number 1, timepoint 24 hours

O=C(O)c1ccc2cc(-c3ccc(O)c(C45CC6CC(CC(C6)C4)C5)c3)ccc2c1 [O-DEMETHYLATED ADAPALENE]
Population Apoptotic (%) (Fibroblast [1]; [3]): 57%
Population Fragmented Nuclei (%) (Fibroblast [1]; [3]): 36%
Population Healthy Nuclei (%) (Fibroblast [1]; [3]): 20%
Population Hoechst High Intensity Objects (%) (Fibroblast [1]; [3]): 18%
Population Membrane Permeable-Phenotype (%) (Fibroblast [1]; [3]): 31%
Population Mitochondria Different-Phenotype (%) (Fibroblast [1]; [3]): 21%
Population Mitotic Cells (%) (Fibroblast [1]; [3]): 42%
Population Normal (%) (Fibroblast [1]; [3]): 81%
Population Pyknosed Nuclei (%) (Fibroblast [1]; [3]): 43%
Population Tubulin-Different-Phenotype (%) (Fibroblast [1]; [3]): 60%
Total Cell Count (Fibroblast [1]; [3]): 249
Population Apoptotic (%) (Fibroblast [1]; [4]): 100%
Population Fragmented Nuclei (%) (Fibroblast [1]; [4]): 8%
Population Healthy Nuclei (%) (Fibroblast [1]; [4]): 87%
Population Hoechst High Intensity Objects (%) (Fibroblast [1]; [4]): 9%
Population Membrane Permeable-Phenotype (%) (Fibroblast [1]; [4]): 6%
Population Mitochondria Different-Phenotype (%) (Fibroblast [1]; [4]): 16%
Population Mitotic Cells (%) (Fibroblast [1]; [4]): 0%
Population Normal (%) (Fibroblast [1]; [4]): 90%
Population Pyknosed Nuclei (%) (Fibroblast [1]; [4]): 3%
Population Tubulin-Different-Phenotype (%) (Fibroblast [1]; [4]): 16%
Total Cell Count (Fibroblast [1]; [4]): 62
Population Apoptotic (%) (Fibroblast [1]; [5]): 72%
Population Fragmented Nuclei (%) (Fibroblast [1]; [5]): 32%
Population Healthy Nuclei (%) (Fibroblast [1]; [5]): 37%
Population Hoechst High Intensity Objects (%) (Fibroblast [1]; [5]): 16%
Population Membrane Permeable-Phenotype (%) (Fibroblast [1]; [5]): 44%
Population Mitochondria Different-Phenotype (%) (Fibroblast [1]; [5]): 0%
Population Mitotic Cells (%) (Fibroblast [1]; [5]): 27%
Population Normal (%) (Fibroblast [1]; [5]): 83%
Population Pyknosed Nuclei (%) (Fibroblast [1]; [5]): 30%
Population Tubulin-Different-Phenotype (%) (Fibroblast [1]; [5]): 33%
Total Cell Count (Fibroblast [1]; [5]): 115
Population Apoptotic (%) (Fibroblast [1]; [6]): 100%
Population Fragmented Nuclei (%) (Fibroblast [1]; [6]): 11%
Population Healthy Nuclei (%) (Fibroblast [1]; [6]): 87%
Population Hoechst High Intensity Objects (%) (Fibroblast [1]; [6]): 2%
Population Membrane Permeable-Phenotype (%) (Fibroblast [1]; [6]): 1%
Population Mitochondria Different-Phenotype (%) (Fibroblast [1]; [6]): 16%
Population Mitotic Cells (%) (Fibroblast [1]; [6]): 0%
Population Normal (%) (Fibroblast [1]; [6]): 97%
Population Pyknosed Nuclei (%) (Fibroblast [1]; [6]): 1%
Population Tubulin-Different-Phenotype (%) (Fibroblast [1]; [6]): 25%
Total Cell Count (Fibroblast [1]; [6]): 83
Population Apoptotic (%) (Fibroblast [1]; [7]): 53%
Population Fragmented Nuclei (%) (Fibroblast [1]; [7]): 35%
Population Healthy Nuclei (%) (Fibroblast [1]; [7]): 20%
Population Hoechst High Intensity Objects (%) (Fibroblast [1]; [7]): 23%
Population Membrane Permeable-Phenotype (%) (Fibroblast [1]; [7]): 29%
Population Mitochondria Different-Phenotype (%) (Fibroblast [1]; [7]): 18%
Population Mitotic Cells (%) (Fibroblast [1]; [7]): 46%
Population Normal (%) (Fibroblast [1]; [7]): 76%
Population Pyknosed Nuclei (%) (Fibroblast [1]; [7]): 43%
Population Tubulin-Different-Phenotype (%) (Fibroblast [1]; [7]): 45%
Total Cell Count (Fibroblast [1]; [7]): 236
Population Apoptotic (%) (Fibroblast [1]; [8]): 100%
Population Fragmented Nuclei (%) (Fibroblast [1]; [8]): 7%
Population Healthy Nuclei (%) (Fibroblast [1]; [8]): 89%
Population Hoechst High Intensity Objects (%) (Fibroblast [1]; [8]): 6%
Population Membrane Permeable-Phenotype (%) (Fibroblast [1]; [8]): 6%
Population Mitochondria Different-Phenotype (%) (Fibroblast [1]; [8]): 30%
Population Mitotic Cells (%) (Fibroblast [1]; [8]): 0%
Population Normal (%) (Fibroblast [1]; [8]): 93%
Population Pyknosed Nuclei (%) (Fibroblast [1]; [8]): 3%
Population Tubulin-Different-Phenotype (%) (Fibroblast [1]; [8]): 18%
Total Cell Count (Fibroblast [1]; [8]): 60
Population Apoptotic (%) (Fibroblast [1]; [9]): 57%
Population Fragmented Nuclei (%) (Fibroblast [1]; [9]): 28%
Population Healthy Nuclei (%) (Fibroblast [1]; [9]): 42%
Population Hoechst High Intensity Objects (%) (Fibroblast [1]; [9]): 21%
Population Membrane Permeable-Phenotype (%) (Fibroblast [1]; [9]): 55%
Population Mitochondria Different-Phenotype (%) (Fibroblast [1]; [9]): 0%
Population Mitotic Cells (%) (Fibroblast [1]; [9]): 42%
Population Normal (%) (Fibroblast [1]; [9]): 78%
Population Pyknosed Nuclei (%) (Fibroblast [1]; [9]): 29%
Population Tubulin-Different-Phenotype (%) (Fibroblast [1]; [9]): 44%
Total Cell Count (Fibroblast [1]; [9]): 113
Population Apoptotic (%) (Fibroblast [1]; [10]): 0%
Population Fragmented Nuclei (%) (Fibroblast [1]; [10]): 14%
Population Healthy Nuclei (%) (Fibroblast [1]; [10]): 81%
Population Hoechst High Intensity Objects (%) (Fibroblast [1]; [10]): 7%
Population Membrane Permeable-Phenotype (%) (Fibroblast [1]; [10]): 7%
Population Mitochondria Different-Phenotype (%) (Fibroblast [1]; [10]): 26%
Population Mitotic Cells (%) (Fibroblast [1]; [10]): 100%
Population Normal (%) (Fibroblast [1]; [10]): 92%
Population Pyknosed Nuclei (%) (Fibroblast [1]; [10]): 3%
Population Tubulin-Different-Phenotype (%) (Fibroblast [1]; [10]): 28%
Total Cell Count (Fibroblast [1]; [10]): 83
Population Apoptotic (%) (Fibroblast [1]; [11]): 78%
Population Fragmented Nuclei (%) (Fibroblast [1]; [11]): 61%
Population Healthy Nuclei (%) (Fibroblast [1]; [11]): 26%
Population Hoechst High Intensity Objects (%) (Fibroblast [1]; [11]): 43%
Population Membrane Permeable-Phenotype (%) (Fibroblast [1]; [11]): 2%
Population Mitochondria Different-Phenotype (%) (Fibroblast [1]; [11]): 15%
Population Mitotic Cells (%) (Fibroblast [1]; [11]): 21%
Population Normal (%) (Fibroblast [1]; [11]): 56%
Population Pyknosed Nuclei (%) (Fibroblast [1]; [11]): 12%
Population Tubulin-Different-Phenotype (%) (Fibroblast [1]; [11]): 5%
Total Cell Count (Fibroblast [1]; [11]): 267
Population Apoptotic (%) (Fibroblast [1]; [12]): 71%
Population Fragmented Nuclei (%) (Fibroblast [1]; [12]): 18%
Population Healthy Nuclei (%) (Fibroblast [1]; [12]): 71%
Population Hoechst High Intensity Objects (%) (Fibroblast [1]; [12]): 14%
Population Membrane Permeable-Phenotype (%) (Fibroblast [1]; [12]): 11%
Population Mitochondria Different-Phenotype (%) (Fibroblast [1]; [12]): 1%
Population Mitotic Cells (%) (Fibroblast [1]; [12]): 28%
Population Normal (%) (Fibroblast [1]; [12]): 85%
Population Pyknosed Nuclei (%) (Fibroblast [1]; [12]): 9%
Population Tubulin-Different-Phenotype (%) (Fibroblast [1]; [12]): 28%
Total Cell Count (Fibroblast [1]; [12]): 87
Population Apoptotic (%) (Fibroblast [1]; [13]): 85%
Population Fragmented Nuclei (%) (Fibroblast [1]; [13]): 52%
Population Healthy Nuclei (%) (Fibroblast [1]; [13]): 40%
Population Hoechst High Intensity Objects (%) (Fibroblast [1]; [13]): 20%
Population Membrane Permeable-Phenotype (%) (Fibroblast [1]; [13]): 35%
Population Mitochondria Different-Phenotype (%) (Fibroblast [1]; [13]): 0%
Population Mitotic Cells (%) (Fibroblast [1]; [13]): 14%
Population Normal (%) (Fibroblast [1]; [13]): 79%
Population Pyknosed Nuclei (%) (Fibroblast [1]; [13]): 7%
Population Tubulin-Different-Phenotype (%) (Fibroblast [1]; [13]): 35%
Total Cell Count (Fibroblast [1]; [13]): 116
Population Apoptotic (%) (Fibroblast [1]; [14]): 66%
Population Fragmented Nuclei (%) (Fibroblast [1]; [14]): 37%
Population Healthy Nuclei (%) (Fibroblast [1]; [14]): 58%
Population Hoechst High Intensity Objects (%) (Fibroblast [1]; [14]): 14%
Population Membrane Permeable-Phenotype (%) (Fibroblast [1]; [14]): 24%
Population Mitochondria Different-Phenotype (%) (Fibroblast [1]; [14]): 4%
Population Mitotic Cells (%) (Fibroblast [1]; [14]): 33%
Population Normal (%) (Fibroblast [1]; [14]): 85%
Population Pyknosed Nuclei (%) (Fibroblast [1]; [14]): 3%
Population Tubulin-Different-Phenotype (%) (Fibroblast [1]; [14]): 46%
Total Cell Count (Fibroblast [1]; [14]): 99
Growth Rate (Fibroblast [2]; [15]): 0
Growth Rate (Fibroblast [2]; 6 h, replicate number 1, timepoint 6 hours): 0
Growth Rate (Fibroblast [2]; [16]): 0
Growth Rate (Fibroblast [2]; 12 h, replicate number 2, timepoint 12 hours): 1
Growth Rate (Fibroblast [2]; [17]): 0
Growth Rate (Fibroblast [2]; [18]): 0
Growth Rate (U2OS; [15]): 0
Growth Rate (U2OS; [16]): 1
Growth Rate (U2OS; [17]): 1
Growth Rate (U2OS; [18]): 0

Source: ChEMBL document CHEMBL4689842, “EUbOPEN Chemogenomics Library wave 1” (2021)
